Reference: ChEMBL document CHEMBL5150021, “Identification of 5-(Aryl/Heteroaryl)amino-4-quinolones as Potent Membrane-Disrupting Agents to Combat Antibiotic-Resistant Gram-Positive Bacteria” (J Med Chem, 2022)
Values after ≈ are worked out from the molar mass of the structure shown.

How the values were obtained:
[1] = Protein binding in human plasma at […] incubated for 4 hrs under shaking condition by LC-MS/MS based equilibrium dialysis method; format: ADME, cell-free
Outline: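 Rapid equilibrium dialysis (8k MWCO). Compound is spiked into human plasma at 10 μg/mL and dialysed against DPBS pH 7.4 with shaking for 4 h at 37 °C. Matrices are matched, proteins precipitated with methanol containing internal standard, and both chambers quantified by LC-MS/MS against a calibration curve. Percent free and bound are calculated from chamber concentrations.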

Vero [2] = assay: Cytotoxicity against African green monkey Vero cells assessed as increase in LDH release at 0.47 to 30 uM incubated for 24 hrs; format: toxicity, cell-based; details: chlorocebus sabaeus, dose 0.47-30 µM
Outline: (§1)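 Confluent Vero cells (maintained in RPMI 1640 + 10% FBS, 37 °C, 5% CO2) exposed to compound at 0.47–30 μM (twofold dilutions) in serum-free medium for 24 h at 37 °C. LDH in supernatant is measured colorimetrically at 490 nm and expressed as percent of 2% detergent positive control.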

[3] = Kinetic aqueous solubility of the compound in DPBS at pH 7.4 at 100 ug/ml measured after 6 hrs by LC-MS/MS analysis; format: physicochemical; details: DPBS, pH 7.4, dose 100 µg/ml, read-out: Kinetic_solubility
Staphylococcus aureus [4] = assay: Antibacterial activity against methicillin resistant Staphylococcus aureus FPR3757 assessed as inhibition of bacterial growth incubated for 24 hrs by CLSI based method; format: functional; details: read-out: MIC100
Outline: (§2)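 It was mixed 1:1 with twofold serial compound dilutions and incubated stationary at 37 °C for 24 h. MIC was the lowest concentration giving complete inhibition of observable growth, with an oxacillin control.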

Vero [5] = assay: Cytotoxicity against African green monkey Vero cells assessed as increase in LDH release at 30 uM incubated for 24 hrs relative to control; format: toxicity, cell-based; details: chlorocebus sabaeus; outline: as §1
[6] = tested on: Staphylococcus epidermidis; assay: Antibacterial activity against Staphylococcus epidermidis NIF104008 assessed as inhibition of bacterial growth incubated for 24 hrs by CLSI based method; format: functional
Outline: (§3)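 Broth microdilution per CLSI. Equal volume of twofold serial compound dilutions added. Incubated stationary at 37 °C for 24 h. MIC taken as lowest concentration giving complete inhibition of visible growth. Oxacillin control for Gram-positives, ceftriaxone for Gram-negatives.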

Staphylococcus simulans [7] = assay: Antibacterial activity against Staphylococcus simulans assessed as inhibition of protein synthesis at 5 times MIC measured upto 60 mins by [3H]-L-isoleucine incorporation based scintillation counter analysis; format: functional; details: 1 h
Outline: (§4)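 Aliquots taken 0–60 min, precipitated with ice-cold 10% TCA, filtered, washed, scintillation counted. Percent inhibition is relative to DMSO control at 60 min; triplicate.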

Enterococcus faecalis [8] = assay: Antibacterial activity against Enterococcus faecalis DHMC #1 assessed as inhibition of bacterial growth incubated for 24 hrs by CLSI based method; format: functional; outline: as §3
Escherichia coli = assay: Antibacterial activity against Escherichia coli DHMC-1 assessed as inhibition of bacterial growth incubated for 24 hrs by CLSI based method; format: functional; outline: as §3
Staphylococcus aureus [9] = assay: Antibacterial activity against methicillin resistant Staphylococcus aureus FPR3757 assessed as inhibition of bacterial growth incubated for 24 hrs in presence of 10% FBS by CLSI based method; format: functional
Outline: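 CLSI broth microdilution against MRSA FPR3757 (USA300) in Mueller–Hinton broth supplemented with 10% serum (fetal bovine or mouse). Inoculum 10⁶ CFU/mL with twofold serial compound dilutions, stationary incubation at 37 °C for 24 h. MIC read as lowest concentration with complete inhibition of visible growth.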

Klebsiella pneumoniae = assay: Antibacterial activity against Klebsiella pneumoniae 7117 assessed as inhibition of bacterial growth incubated for 24 hrs by CLSI based method; format: functional; outline: as §3
Staphylococcus simulans [10] = assay: Antibacterial activity against Staphylococcus simulans assessed as inhibition of DNA synthesis at 0.5 to 5 times MIC measured upto 60 mins by [3H]-thymidine incorporation based scintillation counter analysis; format: functional, organism-based; details: DDE = dose-dependent effect
Outline: (§5)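 S. simulans was grown in cation-adjusted Mueller–Hinton medium at 37 °C. […] Samples were taken at 0–60 min, precipitated with ice-cold 10% TCA, filtered and counted. Inhibition at 60 min is relative to DMSO control; triplicate.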

Staphylococcus aureus [11] = assay: Antibacterial activity against community-associated methicillin-resistant Staphylococcus aureus USA300 FPR3757 assessed as inhibition of bacterial growth incubated for 24 hrs by CLSI based method; format: functional; outline: as §2
Staphylococcus aureus [12] = assay: microbe, parasite or virus in culture; details: USA300 FPR3757, 24 h
Staphylococcus aureus [13] = assay: Antibacterial activity against methicillin-resistant Staphylococcus aureus MW2 assessed as inhibition of bacterial growth incubated for 24 hrs by CLSI based method; format: functional; outline: as §3
Candida albicans = assay: Antifungal activity against Candida albicans SC5314 assessed as inhibition of bacterial growth incubated for 24 hrs by CLSI based method; format: functional
Outline: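 Broth microdilution per CLSI. It is mixed 1:1 with twofold serial compound dilutions and incubated stationary at 35 °C for 24 h. MIC is read as the lowest concentration with no observable growth.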

Staphylococcus simulans [14] = assay: Antibacterial activity against Staphylococcus simulans assessed as inhibition of RNA synthesis at 0.5 to 5 times MIC measured upto 60 mins by [3H]-uridine incorporation based scintillation counter analysis; format: functional, organism-based; details: DDE = dose-dependent effect; outline: as §5
Staphylococcus simulans [15] = assay: Antibacterial activity against Staphylococcus simulans assessed as inhibition of DNA synthesis at 5 times MIC measured upto 60 mins by [3H]-thymidine incorporation based scintillation counter analysis; format: functional; details: 1 h; outline: as §4
Staphylococcus aureus [16] = assay: Antibacterial activity against methicillin-resistant Staphylococcus aureus COL assessed as inhibition of bacterial growth incubated for 24 hrs by CLSI based method; format: functional; outline: as §3
Staphylococcus aureus [17] = assay: Antibacterial activity against methicillin-resistant Staphylococcus aureus N315 assessed as inhibition of bacterial growth incubated for 24 hrs by CLSI based method; format: functional; outline: as §3
Enterobacter cloacae = assay: Antibacterial activity against Enterobacter cloacae ND-21 assessed as inhibition of bacterial growth incubated for 24 hrs by CLSI based method; format: functional; outline: as §3
[18] = tested on: Staphylococcus epidermidis; assay: Antibacterial activity against Staphylococcus epidermidis NIF104003 assessed as inhibition of bacterial growth incubated for 24 hrs by CLSI based method; format: functional; outline: as §3
Staphylococcus simulans [19] = assay: Antibacterial activity against Staphylococcus simulans assessed as inhibition of RNA synthesis at 5 times MIC measured upto 60 mins by [3H]-uridine incorporation based scintillation counter analysis; format: functional; details: 1 h; outline: as §4
Staphylococcus simulans [20] = assay: Antibacterial activity against Staphylococcus simulans assessed as inhibition of cell wall synthesis at 5 times MIC measured upto 60 mins by [3H]-glucosamine incorporation based scintillation counter analysis; format: functional; details: 1 h; outline: as §4
Staphylococcus aureus [21] = assay: Antibacterial activity against methicillin-resistant Staphylococcus aureus NRS71 assessed as inhibition of bacterial growth incubated for 24 hrs by CLSI based method; format: functional; outline: as §3
Enterococcus faecium [22] = assay: Antibacterial activity against Enterococcus faecium ATCC19579 assessed as inhibition of bacterial growth incubated for 24 hrs by CLSI based method; format: functional; outline: as §3
Enterococcus faecalis [23] = assay: Antibacterial activity against Enterococcus faecalis ATCC700802 assessed as inhibition of bacterial growth incubated for 24 hrs by CLSI based method; format: functional; outline: as §3
Enterococcus faecium [24] = assay: Antibacterial activity against Enterococcus faecium DHMC #1 assessed as inhibition of bacterial growth incubated for 24 hrs by CLSI based method; format: functional; outline: as §3
Staphylococcus simulans [25] = assay: Antibacterial activity against Staphylococcus simulans assessed as inhibition of protein synthesis at 0.5 to 5 times MIC measured upto 60 mins by [3H]-L-isoleucine incorporation based scintillation counter analysis; format: functional, organism-based; details: DDE = dose-dependent effect; outline: as §5
Erythrocyte = assay: Hemolytic activity in sheep erythrocytes at 32 ug/ml incubated for 1 hr; format: toxicity, cell-based, Ovis aries; details: dose 32 µg/ml
Outline: (§6)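 4% sheep erythrocytes mixed 1:1 with twofold serial compound dilutions in PBS, incubated stationary 1 h at 37 °C, then centrifuged at 500g for 5 min. Supernatant A540 is measured and percent hemolysis is calculated relative to DMSO vehicle (0%) and Triton X-100 (100%). Triplicate, mean ± SD.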

[26] = Cytotoxicity against sheep erythrocytes assessed as reduction in cell viability; format: toxicity, cell-based, Ovis aries, Erythrocyte; outline: as §6
[27] = Therapeutic index, ratio of CC50 for Cytotoxicity against sheep erythrocytes to MIC for antibacterial activity against methicillin resistant Staphylococcus aureus FPR3757; format: toxicity
Outline: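 Ratio of erythrocyte CC50 to MRSA FPR3757 MIC. For hemolysis, 4% washed sheep erythrocytes were mixed 1:1 with twofold compound dilutions in PBS and incubated 1 h at 37 °C. Supernatant A540 was read after centrifugation and normalized between DMSO and Triton X-100 (100% lysis). Triplicates. Highest concentration tested: 32 μg/mL.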

For `O=c1cc(C(F)(F)F)[nH]c2cc(C(F)(F)F)cc(Nc3ccc(F)cn3)c12`, the PPB [1] was 99.8%, the Activity (Vero [2]) was “Non-Toxic” and the solubility kinetic at 6 h [3] was 1 µg/mL (≈ 2.56 µM). For the same molecule, the MIC (Staphylococcus aureus [4]) was 0.125 µg/mL (≈ 0.319 µM) and the Activity (Vero [5]) was 20%.

With `FC(F)(F)c1ccc2c(Nc3ccc(Cl)c(Cl)c3)cc(C(F)(F)F)nc2c1` the MIC [6] was 0.125 µg/mL (≈ 0.294 µM), the “inhibition (INH)” value (Staphylococcus simulans [7]) was 100% and the MIC (Enterococcus faecalis [8]) was 0.25 µg/mL (≈ 0.588 µM). For the same molecule, the MIC (Escherichia coli) was > 128 µg/mL, the MIC (Staphylococcus aureus [9]) was 8 µg/mL and the MIC (Klebsiella pneumoniae) was > 128 µg/mL. For the same molecule, the inhibition (Staphylococcus simulans [10]) was “Dde”, the MIC (Staphylococcus aureus [11]) was 0.0625 µg/mL (≈ 0.147 µM) and the MBC (Staphylococcus aureus [12]) was 2 µg/mL (≈ 4.7 µM). The MIC (Staphylococcus aureus [13]) was 0.125 µg/mL (≈ 0.294 µM), the MIC (Candida albicans) was > 256 µg/mL and the inhibition (Staphylococcus simulans [14]) was “Dde”. The “inhibition (INH)” value (Staphylococcus simulans [15]) was 100%, the MIC (Staphylococcus aureus [16]) was 0.25 µg/mL (≈ 0.588 µM) and the MIC (Staphylococcus aureus [17]) was 0.25 µg/mL (≈ 0.588 µM). For the same molecule, the MIC (Enterobacter cloacae) was > 128 µg/mL, the MIC (Staphylococcus aureus [4]) was 0.0625 µg/mL (≈ 0.147 µM) and the MIC [18] was 0.25 µg/mL (≈ 0.588 µM). The “inhibition (INH)” value (Staphylococcus simulans [19]) was 100%, the “inhibition (INH)” value (Staphylococcus simulans [20]) was 100% and the MIC (Staphylococcus aureus [21]) was 0.25 µg/mL (≈ 0.588 µM). For the same molecule, the MIC (Enterococcus faecium [22]) was 0.125 µg/mL (≈ 0.294 µM), the MIC (Enterococcus faecalis [23]) was 0.5 µg/mL (≈ 1.18 µM) and the MIC (Enterococcus faecium [24]) was 0.25 µg/mL (≈ 0.588 µM). The inhibition (Staphylococcus simulans [25]) was “Dde”.

With `O=c1cc(C(F)(F)F)[nH]c2cc(C(F)(F)F)cc(Nc3ccc(F)c(F)c3)c12` the Activity (Erythrocyte) was “Non-Toxic”, the CC50 [26] was > 32 µg/mL and the selectivity ratio [27] was > 500. For the same molecule, the MIC (Staphylococcus aureus [4]) was < 0.0625 µg/mL.
